Source: ChEMBL document CHEMBL4428062, “Human Toll-like Receptor (TLR) 8-Specific Agonistic Activity in Substituted Pyrimidine-2,4-diamines” (J Med Chem, 2016)
Activity calls are given as the source filed them. The calls are words filed in the database; no cut-off is given here.

Key:
[1] = molecular target: Toll-like receptor 2 (Homo sapiens) (UniProt O60603); experiment: Agonist activity at human TLR2 expressed in HEK293 cells assessed as induction of NF-kappaB activity by secreted alkaline phosphatase reporter gene assay; type: cell-based
Outline: (§1)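 HEK293 reporter lines stably co-transfected with the respective human TLR and an NF-κB/AP-1-driven secreted alkaline phosphatase gene, kept in selection medium. About 10^5 cells/ml were incubated with graded concentrations of stimuli. Supernatant sAP was read spectrophotometrically at 620 nm using a chromogenic substrate in detection medium. EC50 was taken as the arithmetic mean of quadruplicate samples.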

[2] = molecular target: Toll-like receptor 3 (Homo sapiens) (UniProt O15455); experiment: Agonist activity at human TLR3 expressed in HEK293 cells assessed as induction of NF-kappaB activity by secreted alkaline phosphatase reporter gene assay; type: cell-based; outline: as §1
[3] = molecular target: Toll-like receptor 4 (Homo sapiens) (UniProt O00206); experiment: Agonist activity at human TLR4 expressed in HEK293 cells assessed as induction of NF-kappaB activity by secreted alkaline phosphatase reporter gene assay; type: cell-based; outline: as §1
[4] = molecular target: Toll-like receptor 5 (Homo sapiens) (UniProt O60602); experiment: Agonist activity at human TLR5 expressed in HEK293 cells assessed as induction of NF-kappaB activity by secreted alkaline phosphatase reporter gene assay; type: cell-based; outline: as §1
[5] = molecular target: T1, Toll-like receptor 7 (Homo sapiens) (UniProt Q9NYK1); experiment: Agonist activity at human TLR7 expressed in HEK293 cells assessed as induction of NF-kappaB activity by secreted alkaline phosphatase reporter gene assay; type: cell-based; outline: as §1
T1 sequence (whole entry): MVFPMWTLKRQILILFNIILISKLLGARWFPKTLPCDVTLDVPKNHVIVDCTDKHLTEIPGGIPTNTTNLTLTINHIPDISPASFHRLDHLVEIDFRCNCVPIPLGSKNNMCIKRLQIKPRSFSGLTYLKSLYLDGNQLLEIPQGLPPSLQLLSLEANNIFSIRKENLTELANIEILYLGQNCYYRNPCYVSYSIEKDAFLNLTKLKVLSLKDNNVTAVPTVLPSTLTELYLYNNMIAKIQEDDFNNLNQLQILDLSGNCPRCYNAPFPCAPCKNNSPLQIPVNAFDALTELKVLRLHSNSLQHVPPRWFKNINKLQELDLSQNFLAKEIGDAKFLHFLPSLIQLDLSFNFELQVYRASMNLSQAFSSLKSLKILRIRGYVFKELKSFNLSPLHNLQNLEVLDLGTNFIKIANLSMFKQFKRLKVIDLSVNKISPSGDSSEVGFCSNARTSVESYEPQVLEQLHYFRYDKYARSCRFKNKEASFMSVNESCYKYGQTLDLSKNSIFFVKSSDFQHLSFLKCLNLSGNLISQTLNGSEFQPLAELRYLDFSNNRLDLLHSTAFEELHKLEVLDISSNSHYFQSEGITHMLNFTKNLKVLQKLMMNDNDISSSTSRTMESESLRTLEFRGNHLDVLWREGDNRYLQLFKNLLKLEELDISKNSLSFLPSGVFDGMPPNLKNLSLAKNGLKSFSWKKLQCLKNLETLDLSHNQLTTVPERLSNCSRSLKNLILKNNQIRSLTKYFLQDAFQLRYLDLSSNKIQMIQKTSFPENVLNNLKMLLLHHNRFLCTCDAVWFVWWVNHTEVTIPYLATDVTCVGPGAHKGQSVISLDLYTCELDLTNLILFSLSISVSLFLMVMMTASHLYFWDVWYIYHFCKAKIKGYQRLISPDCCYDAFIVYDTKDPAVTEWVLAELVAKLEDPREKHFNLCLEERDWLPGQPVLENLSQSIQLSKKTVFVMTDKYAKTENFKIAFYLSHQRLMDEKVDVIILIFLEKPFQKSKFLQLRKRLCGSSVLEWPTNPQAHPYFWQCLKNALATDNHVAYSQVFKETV

[6] = molecular target: T2, Toll-like receptor 8 (Homo sapiens) (UniProt Q9NR97); experiment: Agonist activity at TLR8 in human PBMC assessed as increase in TNF-alpha production after 16 hrs by immunoassay
T2 sequence (whole entry): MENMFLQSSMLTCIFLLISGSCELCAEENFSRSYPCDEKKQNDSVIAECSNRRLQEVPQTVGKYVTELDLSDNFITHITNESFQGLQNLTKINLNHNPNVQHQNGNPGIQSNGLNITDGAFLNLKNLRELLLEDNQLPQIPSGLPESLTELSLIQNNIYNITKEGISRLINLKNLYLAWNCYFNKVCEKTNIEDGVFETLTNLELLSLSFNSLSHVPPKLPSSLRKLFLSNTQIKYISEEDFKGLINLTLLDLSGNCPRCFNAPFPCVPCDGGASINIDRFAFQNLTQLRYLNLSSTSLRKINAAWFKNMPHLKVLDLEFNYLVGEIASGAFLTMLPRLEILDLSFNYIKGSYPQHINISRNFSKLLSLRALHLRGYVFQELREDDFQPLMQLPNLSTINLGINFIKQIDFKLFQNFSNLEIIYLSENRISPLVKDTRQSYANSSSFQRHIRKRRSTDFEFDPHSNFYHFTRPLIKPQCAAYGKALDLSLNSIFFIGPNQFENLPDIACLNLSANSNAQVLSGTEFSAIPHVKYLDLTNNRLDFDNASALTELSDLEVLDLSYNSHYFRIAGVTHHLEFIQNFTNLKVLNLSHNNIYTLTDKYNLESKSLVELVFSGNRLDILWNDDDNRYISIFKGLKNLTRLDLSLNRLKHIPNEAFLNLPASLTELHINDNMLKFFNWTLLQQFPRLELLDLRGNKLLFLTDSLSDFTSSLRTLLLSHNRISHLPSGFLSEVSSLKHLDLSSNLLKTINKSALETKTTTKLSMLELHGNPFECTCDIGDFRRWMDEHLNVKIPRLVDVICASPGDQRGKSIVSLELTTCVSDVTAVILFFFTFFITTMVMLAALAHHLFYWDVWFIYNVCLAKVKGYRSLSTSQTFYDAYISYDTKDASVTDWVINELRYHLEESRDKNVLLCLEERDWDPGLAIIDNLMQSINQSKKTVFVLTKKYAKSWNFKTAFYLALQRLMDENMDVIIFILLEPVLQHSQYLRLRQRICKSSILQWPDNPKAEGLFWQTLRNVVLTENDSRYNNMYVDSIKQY
Outline: (§2)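 Freshly isolated human PBMC from venipuncture blood (informed consent), 10^5 cells/well, stimulated 16 h with graded concentrations of compound. Supernatants collected by centrifugation and cytokines quantified in duplicate with a multiplexed cytokine/chemokine magnetic bead array.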

[7] = molecular target: T2, Toll-like receptor 8 (Homo sapiens); experiment: Agonist activity at TLR8 in human PBMC assessed as Th1-biased stimulatory activity measured as IL-12 release after 16 hrs by immunoassay; outline: as §2
[8] = molecular target: T2, Toll-like receptor 8 (Homo sapiens); experiment: Agonist activity at TLR8 in human PBMC assessed as induction of IL-1beta levels after 16 hrs by immunoassay; outline: as §2
[9] = molecular target: T2, Toll-like receptor 8 (Homo sapiens); experiment: Agonist activity at TLR8 in human PBMC assessed as induction of IL-8 levels after 16 hrs by immunoassay; outline: as §2
Toll-like receptor 8 = molecular target: T3, Toll-like receptor 8 (Homo sapiens, UniProt Q9NR97); experiment: Agonist activity at human TLR8 expressed in HEK293 cells assessed as induction of NF-kappaB activity by secreted alkaline phosphatase reporter gene assay; type: cell-based; outline: as §1
T3 sequence (Q9NR97 whole entry): T2 sequence (whole entry)

Toll-like receptor 4 (Homo sapiens), sequence (O00206 whole entry): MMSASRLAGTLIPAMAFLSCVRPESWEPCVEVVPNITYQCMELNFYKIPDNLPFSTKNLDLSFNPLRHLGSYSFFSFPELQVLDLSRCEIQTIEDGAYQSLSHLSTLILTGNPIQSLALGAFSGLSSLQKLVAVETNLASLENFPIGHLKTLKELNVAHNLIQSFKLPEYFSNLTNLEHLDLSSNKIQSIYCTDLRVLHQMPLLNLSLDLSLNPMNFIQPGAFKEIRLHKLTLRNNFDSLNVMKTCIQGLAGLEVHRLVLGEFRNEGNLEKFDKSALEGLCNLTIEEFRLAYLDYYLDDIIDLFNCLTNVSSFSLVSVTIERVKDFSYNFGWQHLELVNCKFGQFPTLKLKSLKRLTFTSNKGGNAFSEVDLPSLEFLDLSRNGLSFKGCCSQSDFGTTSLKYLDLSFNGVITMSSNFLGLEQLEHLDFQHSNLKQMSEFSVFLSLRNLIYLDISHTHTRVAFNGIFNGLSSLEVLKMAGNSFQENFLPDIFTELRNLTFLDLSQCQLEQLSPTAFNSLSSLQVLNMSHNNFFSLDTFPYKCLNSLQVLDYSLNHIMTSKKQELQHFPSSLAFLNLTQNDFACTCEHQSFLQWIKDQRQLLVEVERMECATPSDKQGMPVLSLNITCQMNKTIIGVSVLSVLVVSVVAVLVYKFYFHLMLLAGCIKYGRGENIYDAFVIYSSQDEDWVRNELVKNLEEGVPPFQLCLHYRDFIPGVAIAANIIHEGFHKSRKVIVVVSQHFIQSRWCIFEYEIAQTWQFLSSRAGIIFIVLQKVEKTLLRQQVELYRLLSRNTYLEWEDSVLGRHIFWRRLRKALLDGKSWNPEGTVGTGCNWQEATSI
Toll-like receptor 5 (Homo sapiens), sequence (O60602 whole entry): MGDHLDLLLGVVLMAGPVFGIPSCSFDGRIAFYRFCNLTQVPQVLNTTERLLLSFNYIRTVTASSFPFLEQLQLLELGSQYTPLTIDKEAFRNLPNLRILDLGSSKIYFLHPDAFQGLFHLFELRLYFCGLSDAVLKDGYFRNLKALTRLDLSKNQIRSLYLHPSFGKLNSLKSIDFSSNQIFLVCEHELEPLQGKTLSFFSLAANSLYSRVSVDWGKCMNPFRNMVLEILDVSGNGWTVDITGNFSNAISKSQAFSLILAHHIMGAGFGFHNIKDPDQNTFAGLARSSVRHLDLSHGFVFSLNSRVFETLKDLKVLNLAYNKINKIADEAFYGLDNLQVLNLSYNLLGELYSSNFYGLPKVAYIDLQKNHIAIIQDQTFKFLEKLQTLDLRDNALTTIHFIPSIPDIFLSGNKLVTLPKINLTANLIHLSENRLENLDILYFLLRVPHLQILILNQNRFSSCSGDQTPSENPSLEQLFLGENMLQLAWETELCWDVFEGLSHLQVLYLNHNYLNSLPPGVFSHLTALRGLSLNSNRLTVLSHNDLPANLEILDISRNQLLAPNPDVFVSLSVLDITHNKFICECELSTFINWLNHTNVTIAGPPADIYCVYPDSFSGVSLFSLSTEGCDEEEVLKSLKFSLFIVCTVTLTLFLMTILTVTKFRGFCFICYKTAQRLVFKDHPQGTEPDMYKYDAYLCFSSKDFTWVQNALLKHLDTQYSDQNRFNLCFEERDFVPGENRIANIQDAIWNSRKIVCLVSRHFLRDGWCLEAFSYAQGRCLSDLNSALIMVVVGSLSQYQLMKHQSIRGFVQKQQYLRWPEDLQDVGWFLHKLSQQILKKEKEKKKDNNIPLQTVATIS
Toll-like receptor 3 (Homo sapiens), sequence (O15455 whole entry): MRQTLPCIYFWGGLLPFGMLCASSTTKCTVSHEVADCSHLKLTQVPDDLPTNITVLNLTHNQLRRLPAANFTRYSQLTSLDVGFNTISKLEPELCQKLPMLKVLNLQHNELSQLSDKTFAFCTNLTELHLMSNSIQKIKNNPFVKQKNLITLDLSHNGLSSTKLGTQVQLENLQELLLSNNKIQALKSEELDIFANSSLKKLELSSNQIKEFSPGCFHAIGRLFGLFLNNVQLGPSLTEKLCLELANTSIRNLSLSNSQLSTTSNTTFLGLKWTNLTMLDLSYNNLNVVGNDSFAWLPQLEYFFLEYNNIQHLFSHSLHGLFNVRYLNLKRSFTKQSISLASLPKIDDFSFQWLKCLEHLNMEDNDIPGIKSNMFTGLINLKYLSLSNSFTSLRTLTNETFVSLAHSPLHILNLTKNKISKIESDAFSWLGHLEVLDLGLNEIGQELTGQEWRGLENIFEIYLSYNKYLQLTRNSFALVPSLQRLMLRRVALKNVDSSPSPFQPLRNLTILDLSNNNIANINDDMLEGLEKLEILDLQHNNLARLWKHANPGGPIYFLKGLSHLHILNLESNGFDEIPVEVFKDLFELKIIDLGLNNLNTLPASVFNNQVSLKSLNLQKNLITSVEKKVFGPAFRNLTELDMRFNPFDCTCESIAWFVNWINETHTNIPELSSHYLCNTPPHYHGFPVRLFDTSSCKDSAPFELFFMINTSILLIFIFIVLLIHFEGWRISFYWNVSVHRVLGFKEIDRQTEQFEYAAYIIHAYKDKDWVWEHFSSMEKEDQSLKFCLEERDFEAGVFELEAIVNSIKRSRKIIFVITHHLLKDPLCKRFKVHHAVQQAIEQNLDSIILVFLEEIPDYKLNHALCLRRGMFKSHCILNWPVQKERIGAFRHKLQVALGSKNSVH
Toll-like receptor 2 (Homo sapiens), sequence (O60603 whole entry): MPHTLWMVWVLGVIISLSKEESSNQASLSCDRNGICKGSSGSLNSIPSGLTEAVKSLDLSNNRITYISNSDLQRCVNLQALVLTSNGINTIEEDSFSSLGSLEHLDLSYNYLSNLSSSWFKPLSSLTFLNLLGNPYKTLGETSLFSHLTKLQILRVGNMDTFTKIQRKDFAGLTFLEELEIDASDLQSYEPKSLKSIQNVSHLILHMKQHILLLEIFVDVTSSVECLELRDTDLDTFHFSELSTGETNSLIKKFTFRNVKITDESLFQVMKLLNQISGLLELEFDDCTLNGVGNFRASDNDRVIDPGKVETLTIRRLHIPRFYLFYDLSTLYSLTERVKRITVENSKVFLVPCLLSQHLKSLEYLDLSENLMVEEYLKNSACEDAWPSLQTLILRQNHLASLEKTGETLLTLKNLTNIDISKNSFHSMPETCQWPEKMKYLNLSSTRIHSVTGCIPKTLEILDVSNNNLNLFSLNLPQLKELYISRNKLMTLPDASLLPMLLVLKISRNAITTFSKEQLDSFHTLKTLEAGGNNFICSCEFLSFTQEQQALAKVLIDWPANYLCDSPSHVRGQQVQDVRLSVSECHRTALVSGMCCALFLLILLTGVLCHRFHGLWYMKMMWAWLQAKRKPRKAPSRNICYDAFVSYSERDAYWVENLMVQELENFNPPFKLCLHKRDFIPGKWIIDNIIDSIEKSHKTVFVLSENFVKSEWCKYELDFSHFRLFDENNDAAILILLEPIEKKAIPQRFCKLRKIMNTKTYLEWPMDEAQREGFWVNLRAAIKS

CCCCNc1nc(N)nc(-c2ccccc2)c1CCCCN
Activity [1]: inactive
Activity [2]: inactive
Activity [3]: inactive
Activity [4]: inactive
Activity [5]: inactive
Activity [6]: inactive
Activity [7]: inactive
Activity [8]: inactive
Activity [9]: inactive

CCCCCn1c(N)nc2c(C)cccc21
EC50 (Toll-like receptor 8): 1800 nM
Activity [1]: inactive
Activity [2]: inactive
Activity [3]: inactive
Activity [4]: inactive
Activity [5]: inactive
Activity [6]: Active
Activity [8]: Active
Activity [9]: Active

CCCCNc1nc(N)nc(C)c1CCCCN
EC50 (Toll-like receptor 8): 300 nM
Activity [1]: inactive
Activity [2]: inactive
Activity [3]: inactive
Activity [4]: inactive
Activity [5]: inactive
Activity [7]: Active
Activity [8]: inactive
Activity [9]: inactive

CCCCNc1cc(-c2ccccc2)nc(N)n1
EC50 (Toll-like receptor 8): 6700 nM
Activity [1]: inactive
Activity [2]: inactive
Activity [3]: inactive
Activity [4]: inactive
Activity [5]: inactive
Activity [6]: inactive
Activity [7]: inactive
Activity [8]: inactive
Activity [9]: inactive

CCCCNc1nc(N)nc(C)c1I
EC50 (Toll-like receptor 8): 1640 nM
Activity [1]: inactive
Activity [2]: inactive
Activity [3]: inactive
Activity [4]: inactive
Activity [5]: inactive
Activity [6]: Active
Activity [7]: Active
Activity [8]: Active
Activity [9]: Active
